# PRMT1 FP inh: PRMT1 methyltransferase inhibitors, primary screen, biochemical, fluorescence polarization. recombinant PRMT1, activity-based probe fluorescence polarization. inhibition, % at 2.79 µM. 370,000 compounds, 1.3% hits. AID 652257, 2013;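 active = inhibition above about 21% made by adding two undisclosed values, limit read from the data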
# SIAE inh: human SIAE inhibitors, primary screen, biochemical, fluorescence polarization, FP-Rh probe, 1536-well HTS; SIAE FP-Rh probe binding; 370,000 compounds, 0.69% hits; inhibition, % at 9.66 µM; Sialate O-acetylesterase (Homo sapiens), Q9HAT2; AID 1053197, 2014;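 active = inhibition above a cutoff: mean of compounds within the control limits plus 3 SD of those, cut at about 17% in these data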;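 also: 0% = plate median of compound wells and 100% = probe without SIAE protein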
# TCR CD3 inh: inhibitors of human TCR-CD3 interaction, primary screen, biochemical, fluorescence, TAMRA-labeled TCR probe; inhibition, % at 9.4 µM; 360,000 compounds, 0.37% hits; AID 651800, 2012; in the data active = inhibition above about 19%;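 also: recombinant mutant TCR 2C K166C tagged with TAMRA read by polarization; 0% = receptor in buffer alone and 100% = receptor with positive control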
# mABHD4 FP: ABHD4 inhibitors, primary screen, biochemical, fluorescence polarization, mouse. purified mABHD4, FP-Rh probe fluorescence polarization. 370,000 compounds, 0.54% hits. (Lyso)-N-acylphosphatidylethanolamine lipase (Mus musculus), Q8VD66. inhibition, % at 8.92 µM;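 active = inhibition exceeding the mean over every tested compound plus 3 SD, cut at about 30% in these data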;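 also: 0% = plate median of compound wells and 100% = S159A mutant with DMSO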
# Target sequence (Q8VD66 whole entry, looked up): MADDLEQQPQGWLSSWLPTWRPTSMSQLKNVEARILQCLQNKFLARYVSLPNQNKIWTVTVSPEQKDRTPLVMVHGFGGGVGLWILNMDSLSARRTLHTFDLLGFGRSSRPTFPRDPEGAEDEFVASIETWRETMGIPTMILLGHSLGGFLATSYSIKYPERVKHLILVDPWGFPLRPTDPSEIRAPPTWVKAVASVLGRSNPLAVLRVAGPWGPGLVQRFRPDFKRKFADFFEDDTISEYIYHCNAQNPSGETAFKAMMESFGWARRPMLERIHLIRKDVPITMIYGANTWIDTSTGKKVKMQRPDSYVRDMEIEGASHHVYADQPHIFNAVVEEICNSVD
#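 Assay system: mouse ABHD4 enzyme, wild type / Also added: fluorescent activity-based probe FP-Rh / Doses: single nominal dose of 8.92 µM, 0.89% DMSO final / Timing: 45 min compound pre-incubation plus 60 min probe step, 25 °C / Signal: FP readout, ex 525 nm / em 598 nm / Control set: S159A mutant/DMSO as 100%, compound-well median as 0%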
# HTRA1 inhibitor: HTRA1 serine protease inhibitors, primary screen, biochemical, fluorescence polarization, HTS | recombinant HTRA1, FP-rhodamine activity-based probe | 340,000 compounds, 0.5% hits | Q92743 | inhibition, % at 5.96 µM; in the data active = inhibition above about 36%;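 also: 0% = enzyme with DMSO and 100% = wells lacking enzyme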
# * = called active by the depositor; x = not tested or not shown. Compounds with a hit are over-represented: about 2.7% of the library has one in this group of screens.
SMILES,PRMT1 FP inh,SIAE inh,TCR CD3 inh,mABHD4 FP,HTRA1 inhibitor
C/C(=N\NC(=O)c1cc(O)cc(O)c1)c1ccc(NC(=O)Cc2ccccc2)cc1,7,24*,41*,28,23
Cc1ccc(CNC(=O)CSc2nc3ccsc3c(=O)n2Cc2ccccn2)cc1,13,11,-6,0,-2
N=C1/C(=C\c2coc3ccc(O)cc3c2=O)C(=O)N=C2SC=CN12,31*,-9,0,24,9
Cc1cc(O)c2c(c1O)C(=O)[C@]13C(=C2O)C(=O)[C@@H]2[C@@H](O)[C@H]1[C@@H]1[C@H](O)[C@H]3C(=O)C3=C(O)c4c(O)cc(C)c(O)c4C(=O)[C@]312,x,x,x,x,41*
O=C(NCc1ccco1)c1nc2nc(-c3cccs3)cc(C(F)(F)F)n2n1,23*,-2,-1,-8,-11
COc1ccc(-c2cc(-c3nc4ccccn4c3NCc3ccccc3)ccc2OC)cc1,4,21*,5,17,-2
COc1cccc(-c2ccc(CN3C(C(C)C)C(=O)N(Cc4cn(CCC5OCCO5)nn4)CCS3(=O)=O)cc2)c1OC (centres undefined),-1,-8,7,-21,x
CCOc1ccc(S(=O)(=O)c2ccc(C)cc2)c2c1no[n+]2[O-],-2,-2,-2,-5,-5
Cc1cc(C)c(S(=O)(=O)NCCSCc2ccco2)c(C)c1,24*,6,-1,-7,-35
CC(C)(C)c1cc[n+](-c2[nH]c(=O)sc2/C=N/NC([S-])=Nc2ccccc2)cc1,116*,9,-3,24,27
Cc1cccn2c(=O)c3cc(C#N)c(=NC(=O)c4ccccc4)n(Cc4ccco4)c3nc12,24*,-15,6,3,0
COC(=O)c1ccc2nc(-c3ccccc3)c(Cc3ccsc3)n2c1,3,-1,5,-3,x
CC1CCCC(C)N1C(=O)COC(=O)CCC(=O)c1ccc(F)cc1 (centres undefined),-2,-6,-2,-4,-3
Cc1cccc(C)c1NC(=O)N1CCC(C(=O)c2ccc(F)cc2)CC1,-9,-7,0,-9,2
COc1ccc(C2CC(c3cccs3)=Nc3ccccc3S2)cc1 (centres undefined),83*,3,-4,3,-15
COC(=O)C1CSC(C(=O)OC)N1C(=O)Nc1ccccc1 (centres undefined),24*,-2,1,5,-5
CCS(=O)(=O)c1ccc(O)c(NC(=O)c2cc(OC)c(OC)c(OC)c2)c1,1,3,4,7,7
CCOC(=O)N1CCN(CCC(=O)c2ccc(OC)cc2)CC1,21*,-6,-2,-4,3
CCn1c(CNC(=O)c2cccs2)n[nH]c1=S,2,4,-7,-10,0
N=c1cc(C2(O)CCCCC2)n2c(nc3ccccc32)s1,25*,2,8,8,-6
COCCSc1nnc(-c2cccnc2)n1Cc1ccccc1,0,-4,x,3,x
Nc1ccccc1Sc1nc2ccccc2[nH]1,52*,18*,-14,2,-7
F[B-](F)(F)c1cc2cc(Br)ccc2s1,x,x,x,x,3
O=C(Nc1ccccc1)Nc1nc(-c2ccc(F)cc2)cs1,1,4,-3,1,-1
COc1cc(C2Nc3cccc4cccc(c34)N2)ccc1O,7,54*,-10,0,21
SMILES,PRMT1 FP inh,SIAE inh,TCR CD3 inh,mABHD4 FP,HTRA1 inhibitor
CN(C)C1=NCC(CSC(=N)N)S1 (centres undefined),25*,1,-3,1,-4
c1ccc(Nc2c(-c3ccco3)nc3ccccn23)cc1,13,-4,-3,-1,5
COC(=O)CN1C(=O)N/C(=C/c2ccc(C)o2)C1=O,56*,3,8,8,9
COc1cccc(N2CCN(c3ncnc4c3[nH]c3ccccc34)CC2C)c1 (centres undefined),-1,11,-1,15,x
CCN(CC)C(=O)c1sc2nc(N3CCOCC3)c3c(c2c1N)CCCC3,24*,3,-3,8,-9
CCN1C(=O)[C@H]2[C@@H](c3ccc(C)cc3)N3C(=O)N(c4ccccc4)C(=O)[C@@]3(C)[C@H]2C1=O,1,5,-1,10,-3
O=C(CCc1c[nH]c2ccccc12)Nc1ccc(S(=O)(=O)Nc2ncccn2)cc1,3,11,-4,2,-1
CCOC(=O)C1=C(C(=O)OCC)C2N(Cc3ccc(Br)cc3)c3ccccc3[C@@]23C[C@@H](C(=O)OC)N(S(=O)(=O)c2ccc(F)cc2)C3=N1 (some centres undefined),2,-3,1,-2,x
O=C1NC(=O)/C(=C/c2ccc(-c3cc(C(=O)O)ccc3Cl)o2)S1,6,-31,8,-26,-64
O=C(Nc1nc(-c2cccc3ccccc23)cs1)c1cnccn1,-1,-13,3,-9,6
Cc1csc(NC(=O)CSc2nnc(-c3cc(C)on3)o2)n1,18,4,-6,3,16
Cc1c(NC(=O)CN2CCN(c3ccc(O)cc3)CC2)c(=O)n(-c2ccccc2)n1C,23*,2,4,14,8
CCOC(=O)[C@@]12CCCC=C1N(CCc1ccc(Cl)cc1)C(=O)[C@H]2CC(=O)NCc1cccs1,1,-3,x,0,x
COC(=O)c1cc(C)sc1NC(=O)CSc1ncccn1,22*,4,2,-12,-3
O=C(O)c1ccc(N/N=C/c2cc3ccccc3nc2Cl)cc1,4,-15,5,28,1
CCn1c2ccccc2c2cc(C=Nn3c(-c4ccccc4C)n[nH]c3=S)ccc21,23*,-14,x,-46,x
CCCCN1CCN(C(=O)c2ccc(CNC(=O)c3cccc(Br)c3)cc2)CC1,-2,5,x,-3,x
Cn1c(=O)c2[nH]c(-c3ccccc3Cl)c(O)c2n(C)c1=O,13,2,9,-2,6
COc1ccc2c(c1)c(=O)oc1c(C)c(OCc3cc(C(=O)O)oc3C)ccc12,-1,-3,6,32*,-8
CC(=O)Nc1cc[n+](CC(=O)c2cccc([N+](=O)[O-])c2)cc1,-4,2,-4,-10,7
Cc1csc(-c2ccc3cc(Cl)cc(Cl)c3n2)n1,0,-4,4,1,x
Cc1ccc(C(=O)CC(=O)c2ccccc2)cc1,0,-5,-1,-3,9
CCN(c1ccccc1)S(=O)(=O)c1nnc(NC(=O)c2ccccc2OC)s1,1,-11,-3,-4,-17
O=C1c2cc(Br)ccc2N(Cc2ccc(Br)cc2)S(=O)(=O)C1c1cc(Cl)c(Cl)cc1[N+](=O)[O-] (centres undefined),x,x,x,x,53*
Cc1ccc(/C=C/C(=O)NCc2ccccn2)o1,21*,7,4,11,6
Cc1ccc(-n2c3c(c(=O)[nH]c2=O)C(NS(=O)(=O)c2ccc(C)cc2)(C(F)(F)F)C(=O)N3)cc1 (centres undefined),0,-5,-4,-13,1
